Assay results from ChEMBL document CHEMBL4052826, “Design and Synthesis of Novel Reactive Oxygen Species Inducers for the Treatment of Pancreatic Ductal Adenocarcinoma” (J Med Chem, 2018).
Calls of active or inactive are those of the source.

What was measured:
MIA PaCa-2 [1] = test: Induction of reactive oxygen species generation in human MIAPaCa2 cells assessed as upregulation of HMOX1 gene expression after 4 hrs by Bru-seq analysis; format: functional, cell-based
BXPC-3 [2] = test: Induction of unfolded protein response in human BxPC3 cells assessed as upregulation of CHOP expression at 2 uM by Western blot analysis; format: functional, cell-based; conditions: TDE = time-dependent effect
Outline: (§1)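 Immunoblotting. Cells (4×10^5) in 60 mm dishes were treated, lysed 30 min at 4°C and quantified by BCA. 40 μg protein was run on SDS-PAGE and transferred to PVDF. Primary antibodies (1:1000) incubated overnight at 4°C, then Dylight 800 secondary, with fluorescent scanning. Bands were normalized to GAPDH or actin loading controls. Mean ± SD, three independent experiments, Student's t-test.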

BXPC-3 [3] = test: Induction of reactive oxygen species generation in human BxPC3 cells assessed as upregulation of NQO1 expression at 2 uM after 4 to 24 hrs by Western blot analysis; format: functional, cell-based; outline: as §1
MIA PaCa-2 [4] = test: Induction of unfolded protein response in human MIAPaCa2 cells assessed as upregulation of CHOP expression at 2 uM by Western blot analysis; format: functional, cell-based; conditions: TDE = time-dependent effect; outline: as §1
[5] = Cytotoxicity against HPDEC assessed as decrease in cell proliferation after 72 hrs by MTT assay; format: cell-based; conditions: Homo sapiens
Outline: (§2)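 MTT assay. Cells (3000–8000/well) attached overnight in RPMI1640 with 10% FBS; the GR line was kept with 200 nM gemcitabine. Serial dilutions (30 nM–10 μM for most lines) were applied for 72 h. MTT was added at a final 300 μg/mL for 3 h at 37°C, formazan was dissolved in DMSO and A570 read. Inhibition = (1 − OD treated/OD control) × 100. IC50 given as mean ± SD, three independent experiments.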

MIA PaCa-2 [6] = test: Induction of apoptosis signaling in human MIAPaCa2 cells at 5 times IC50 after 4 hrs by IPA analysis; format: functional, cell-based
Mus musculus [7] = test: Toxicity in NOD/SCID mouse xenografted with human MIAPaCa2 cells assessed as weakness at 5 mg/kg, ip administered 5 times a week until day 44; format: organism-based; conditions: in vivo
Outline: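 Subcutaneous flank MIA PaCa-2 xenografts (2.0×10^6 cells) in 6-week NOD/SCID mice, randomized at 65 mm3 (n=5/group: vehicle or drug). Dosed ip in 5% DMSO/60% propylene glycol/35% saline, five days on/two off, to day 44. Body weight tracked and mice watched for weakness, weight loss or lethargy; mean ± SEM.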

[8] = Induction of compound aggregation
Mus musculus [9] = test: Toxicity in NOD/SCID mouse xenografted with human MIAPaCa2 cells assessed as body weight loss at 5 mg/kg, ip administered 5 times a week co-administered with gemcitabine at 15 mg/kg administered once a week for 48 days; format: organism-based; conditions: in vivo, 1152 h
Outline: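 MIA PaCa-2 xenografted NOD/SCID mice randomized at 75 mm3 into vehicle (n=4), single-agent (n=3 each) and combination (n=3) arms. Drug given at 5 mg/kg five times a week, gemcitabine at 15 mg/kg once a week, over a 48-day period. Body weight followed; mean ± SEM.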

Mus musculus [10] = test: Toxicity in NOD/SCID mouse xenografted with human MIAPaCa2 cells assessed as microscopic changes in lung at 5 mg/kg, ip administered 5 times a week until day 44 by hematoxylin and eosin staining-based inverted microscopic method; format: organism-based; conditions: in vivo
Outline: (§3)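 Necropsy after the 44-day ip course in MIA PaCa-2 xenograft-bearing NOD/SCID mice: heart, kidney, liver, lung, spleen and pancreas fixed in 10% neutral buffered formalin, paraffin-embedded, sectioned and stained with hematoxylin and eosin. Sections examined by inverted microscope at 20X, compared with vehicle-treated animals.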

PANC-1 [11] = test: Induction of unfolded protein response in human PANC1 cells assessed as upregulation of GRP78 expression at 2 uM by Western blot analysis; format: functional, cell-based; conditions: TDE = time-dependent effect
Outline: (§4)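 Cells (4×10^5) seeded in 60 mm dishes, cultured in RPMI1640 with 10% FBS, 5% CO2, 37°C, then compound-treated. Lysed 30 min at 4°C, BCA-quantified, 40 μg protein resolved by SDS-PAGE, transferred to PVDF, probed overnight at 4°C with primary antibodies (1:1000; GAPDH or actin loading control), then Dylight 800 secondary; fluorescence scanned. Bands normalized to loading control; mean ± SD, three independent experiments.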

MIA PaCa-2 [12] = test: Induction of reactive oxygen species generation in human MIAPaCa2 cells at 1.1 to 10 uM after 24 hrs in presence of NAC by H2DCFDA reactivity assay; format: functional, cell-based
Outline: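 H2DCFDA assay. Trypsinized MIA PaCa-2 cells in suspension were loaded with 20 μM H2DCFDA for 30 min at 37°C, washed and plated at 20,000/well. After 30 min they were treated with compound at 10, 3.3 or 1.1 μM. Fluorescence was read at 493/523 nm over time. DMSO basal and unstained controls were included. NAC pretreatment, where used, was 5 mM for 30 min. Duplicates, three independent experiments.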

Mus musculus [13] = test: Induction of unfolded protein response in tumor of NOD/SCID mouse xenografted with MIAPaCa2 cells assessed as upregulation of GRP78 expression at 5 mg/kg, ip administered 5 times a week until day 44 by Western blot method; format: functional, organism-based
Outline: (§5)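 Dosed ip in 5% DMSO/60% propylene glycol/35% saline, five days on/two off, until day 44, versus vehicle. Tumor lysates immunoblotted with primary antibodies, Dylight 800 secondary, fluorescent scan.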

Mus musculus [14] = test: Toxicity in NOD/SCID mouse xenografted with human MIAPaCa2 cells assessed as microscopic changes in pancreas at 5 mg/kg, ip administered 5 times a week until day 44 by hematoxylin and eosin staining-based inverted microscopic method; format: organism-based; conditions: in vivo; outline: as §3
MIA PaCa-2 [15] = test: Cytotoxicity against human MIAPaCa2 cells assessed as decrease in cell proliferation after 72 hrs in presence of NAC by MTT assay; format: functional, cell-based
Outline: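 MIA PaCa-2 cells were treated for 72 h with compound in the presence of 5 mM NAC. Viability was read by MTT (final 300 μg/mL, 3 h, A570). Mean ± SD of three independent experiments.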

PANC-1 [16] = test: Induction of unfolded protein response in human PANC1 cells assessed as upregulation of CHOP expression at 2 uM by Western blot analysis; format: functional, cell-based; conditions: TDE = time-dependent effect; outline: as §4
Mus musculus [17] = test: Induction of unfolded protein response in tumor of NOD/SCID mouse xenografted with MIAPaCa2 cells assessed as upregulation of CHOP expression at 5 mg/kg, ip administered 5 times a week until day 44 by Western blot method; format: functional, organism-based; outline: as §5
MIA PaCa-2 [18] = test: Induction of unfolded protein response in human MIAPaCa2 cells assessed as upregulation of DDIT3 gene expression after 4 hrs by Bru-seq analysis; format: functional, cell-based
MIA PaCa-2 [19] = test: Antitumor activity against human MIAPaCa2 cells xenografted in NOD/SCID mouse assessed as tumor volume at 5 mg/kg, ip administered 5 times a week until day 44 (reference value: 1291 +/- 168 mm'3); format: functional
Mus musculus [20] = test: Toxicity in NOD/SCID mouse xenografted with human MIAPaCa2 cells assessed as microscopic changes in heart at 5 mg/kg, ip administered 5 times a week until day 44 by hematoxylin and eosin staining-based inverted microscopic method; format: organism-based; conditions: in vivo; outline: as §3
BXPC-3 [21] = test: Cytotoxicity against human BxPC3 cells assessed as decrease in cell proliferation after 72 hrs by MTT assay; format: functional, cell-based; conditions: BXPC-3, 72 h; outline: as §2

O=C1C(Nc2ccc(-c3ccccc3)cc2)=CC(=O)c2ncncc21
308 mm3: Activity (MIA PaCa-2 [19])
0.5 µM: IC50 (BXPC-3 [21])
Non-Toxic: Activity (Mus musculus [7]) | Activity (Mus musculus [9]) | Activity (Mus musculus [10]) | Activity (Mus musculus [14]) | Activity (Mus musculus [20])
2.7 µM: IC50 [5]
active: Activity (MIA PaCa-2 [1]) Dose-dependent effect | Activity (BXPC-3 [2]) Tde | Activity (MIA PaCa-2 [4]) Tde | Activity (MIA PaCa-2 [6]) | Activity [8] | Activity (PANC-1 [11]) Tde | Activity (Mus musculus [13]) | Activity (PANC-1 [16]) Tde | Activity (Mus musculus [17]) | Activity (MIA PaCa-2 [18]) Dose-dependent effect
inactive: Activity (BXPC-3 [3]) | Activity (MIA PaCa-2 [12]) | Activity (MIA PaCa-2 [15])
